Activity data for four molecules are collected here from ChEMBL document CHEMBL1144538, “Synthesis and pharmacological evaluation of some 3-phenyl-2-substituted-3H-quinazolin-4-one as analgesic, anti-inflammatory agents” (2007).

Holding throughout (format): functional
The subject of experiment [1] is Mus musculus. Briefly: Analgesic activity in Wistar Albino mouse at 10 mg/kg, po after 3 hrs by tail-flick technique. The essentials: (§1)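 Tail-flick in Wistar albino mice (25–35 g, either sex, randomly selected), compound given orally as suspension in 1% carboxymethyl cellulose; six animals per group. Reaction time read before dosing and after dosing, cut-off 10 s. Percent analgesic activity = (T2 − T1)/(10 − T1) × 100, T1/T2 being pre/post reaction times; mean of n = 6, one-way ANOVA versus control.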

For experiment [2], the system named is Mus musculus. As to the kind of experiment: Analgesic activity in Wistar Albino mouse at 20 mg/kg, po after 30 mins by tail-flick technique. The essentials: as §1
In experiment [3] the test system is Mus musculus. Briefly: Analgesic activity in Wistar Albino mouse at 20 mg/kg, po after 1 hr by tail-flick technique. The procedure, abridged:
as §1

Experiment [4] has as its system Mus musculus. Briefly: Analgesic activity in Wistar Albino mouse at 20 mg/kg, po after 2 hrs by tail-flick technique. The procedure, abridged: as §1
In experiment [5] the test system is Mus musculus. As to the kind of experiment: Analgesic activity in Wistar Albino mouse at 20 mg/kg, po after 3 hrs by tail-flick technique. The procedure, abridged: as §1
The subject of experiment [6] is Rattus norvegicus. Briefly: Anti-inflammatory activity against Carrageenan-induced paw oedema rat model at 10 mg/kg after 30 mins. The essentials:
(§2)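 Rat carrageenan paw oedema; compound dosed orally as suspension in 1% carboxymethyl cellulose, six rats per group. Paw volume by mercury displacement plethysmography immediately before and at the stated time after carrageenan injection. Percent oedema inhibition computed from pre/post paw volumes of treated versus vehicle-control rats; one-way ANOVA versus control.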

In experiment [7] the test system is Rattus norvegicus. Briefly: Anti-inflammatory activity against Carrageenan-induced paw oedema rat model at 10 mg/kg after 1 hr. The procedure, abridged: as §2
The test system of experiment [8] is Rattus norvegicus. Briefly: Anti-inflammatory activity against Carrageenan-induced paw oedema rat model at 10 mg/kg after 2 hrs. The procedure, abridged:
as §2
(In the carrageenan paw model, swelling and tenderness develop within hours.)

Experiment [9] relates to Rattus norvegicus. As to the kind of experiment: Anti-inflammatory activity against Carrageenan-induced paw oedema rat model at 10 mg/kg after 3 hrs. The procedure, abridged: as §2
Experiment [10] deals with Rattus norvegicus. Briefly: Anti-inflammatory activity against Carrageenan-induced paw oedema rat model at 20 mg/kg after 30 min. The procedure, abridged:
as §2

For experiment [11], the system named is Rattus norvegicus. Briefly: Anti-inflammatory activity against Carrageenan-induced paw oedema rat model at 20 mg/kg after 1 hr. The procedure, abridged: as §2
In experiment [12] the test system is Rattus norvegicus. As to the kind of experiment: Anti-inflammatory activity against Carrageenan-induced paw oedema rat model at 20 mg/kg after 2 hrs. The essentials: as §2
Experiment [13] concerns Rattus norvegicus. Briefly: Anti-inflammatory activity against Carrageenan-induced paw oedema rat model at 20 mg/kg after 3 hrs. The essentials:
as §2

In experiment [14] the test system is Mus musculus. Briefly: Analgesic activity in Wistar Albino mouse at 10 mg/kg, po after 30 mins by tail-flick technique. The essentials: as §1
Experiment [15] deals with Mus musculus. Briefly: Analgesic activity in Wistar Albino mouse at 10 mg/kg, po after 1 hr by tail-flick technique. The essentials: as §1
Experiment [16] deals with Mus musculus. As to the kind of experiment: Analgesic activity in Wistar Albino mouse at 10 mg/kg, po after 2 hrs by tail-flick technique. The essentials: as §1

For the molecule `O=c1c2ccccc2nc(NN=C(c2ccccc2)c2ccccc2)n1-c1ccccc1`, the Activity in experiment [1] was determined as 29%; in experiment [2], 39%; in [3], 41%; in experiment [4], 46%; in [5], 36%; in [6], 27%. The Activity in experiment [7] was determined as 33%; in experiment [8], 35%; in experiment [9], 26%; in [10] it was 36%; in experiment [11], 39%; in [12], 42%. The Activity amounted to 35% in [13], 33% in experiment [14], 36% in [15] and 41% in experiment [16].
Turning to `O=c1c2ccccc2nc(N/N=C\c2ccc([N+](=O)[O-])cc2)n1-c1ccccc1`, the Activity in experiment [1] stood at 27%; in [2], 38%; in [3], 45%; in experiment [4], 47%; in experiment [5], 33%; in experiment [6] it was 25%. Moreover, the Activity in experiment [7] amounted to 28%; in [8], 30%; in experiment [9], 20%; in experiment [10] it was 35%; in experiment [11], 35%; in experiment [12], 36%. The Activity worked out at 32% in experiment [13], 34% in experiment [14], 39% in experiment [15] and 39% in experiment [16].
Turning to `Cc1ccccc1/C=N\Nc1nc2ccccc2c(=O)n1-c1ccccc1`, the Activity came to 33% in experiment [1]; 45% in experiment [2]; 46% in [3]; 48% in experiment [4]; 39% in experiment [5]; 30% in [6]. The Activity in [7] was 32%; in experiment [8], 33%; in experiment [9], 28%; in experiment [10] it was 36%; in experiment [11], 39%; in [12], 42%. Also, the Activity worked out at 30% in [13], 35% in experiment [14], 39% in [15] and 40% in experiment [16].
As for `O=c1c2ccccc2nc(N/N=C\c2ccccc2)n1-c1ccccc1`, the Activity in [1] is given as 29%; in experiment [2], 46%; in [3], 50%; in experiment [4], 53%; in [5], 31%; in [6], 28%. Moreover, the Activity is reported as 32% in experiment [7]; 35% in experiment [8]; 29% in experiment [9]; 36% in [10]; 40% in [11]; 43% in [12]. Further, the Activity amounted to 26% in [13], 35% in experiment [14], 38% in experiment [15] and 41% in [16].
